Test [1] has as its system Staphylococcus epidermidis. Briefly: Antibacterial activity against gram positive bacteria Staphylococcus epidermidis was determined by twofold Micro-broth dilution assay. The class given is functional, organism-based. The essentials:
(§1)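 Broth microdilution with two-fold serial dilutions of compound added to pre-inoculated microtitre plates. Inoculum diluted in phosphate-buffered saline to 10^6 cfu/mL, then plated at a final 10^3 cells per 150 µL medium. Controls were medium plus inoculum and a solvent control at the highest-concentration solvent level. Plates incubated at 37 °C and read by OD at 600 nm. IC50 is the concentration giving 50% of control-inoculum growth.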
In general terms: Dilution methods test growth across graded concentrations, often in twofold steps.

In test [2] the test system is Sporothrix schenckii. Briefly: Antifungal activity against Sporothrix schenck ii was determined by twofold Micro-broth dilution assay. The test is classed as functional, organism-based. To be noted: Sporothrix schenckii; read-out: IC50. An outline of the steps: (§2)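 Fungal strains tested by two-fold serial broth microdilution in microtitre plates. Cells diluted in phosphate-buffered saline to 10^6 cfu/mL and inoculated at a final 10^3 cells per 150 µL medium. Medium/inoculum and solvent controls were included. Incubation at 28 °C, then OD read at 600 nm. IC50 is the concentration at which growth is 50% of the control inoculum.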

The test system of test [3] is Trichophyton rubrum. Briefly: Antifungal activity against Trichophyton rubrum was determined by twofold Micro-broth dilution assay. The test is classed as functional, organism-based. The settings on record: Trichophyton rubrum; read-out: IC50. The essentials: as §2
For test [4], the system named is Salmonella typhimurium. Briefly: Antibacterial activity against gram negative bacteria Salmonella Typhimurium was determined by twofold Micro-broth dilution assay. The class given is functional, organism-based, Salmonella enterica subsp. enterica serovar Typhimurium. The settings on record: Salmonella enterica. The essentials: as §1
Test [5] relates to Escherichia coli. Briefly: Antibacterial activity against gram negative bacteria Escherichia coli was determined by twofold Micro-broth dilution assay. The test is classed as functional, organism-based. An outline of the steps: as §1
Test [6] relates to Staphylococcus aureus. Briefly: Antibacterial activity against gram positive bacteria Staphylococcus aureus was determined by twofold Micro-broth dilution assay. The test is classed as functional, organism-based. The essentials:
as §1

Test [7] has as its system Streptococcus mutans. Briefly: Antibacterial activity against gram positive bacteria Streptococcus mutans was determined by twofold Micro-broth dilution assay. The test is classed as functional, organism-based. An outline of the steps:
as §1

For test [8], the system named is Cryptococcus neoformans. Briefly: Antifungal activity against Cryptococcus neoformans was determined by twofold Micro-broth dilution assay. The class given is functional, organism-based. An outline of the steps:
as §2

The test system of test [9] is Enterococcus faecalis. Briefly: Antibacterial activity against gram positive bacteria Enterococcus faecalis was determined by twofold Micro-broth dilution assay. The test is classed as functional, organism-based. The essentials:
as §1

Test [10] deals with Klebsiella aerogenes. Briefly: Antibacterial activity against gram negative bacteria Enterobacter aerogens was determined by twofold Micro-broth dilution assay. The test is classed as functional, organism-based. The essentials:
as §1

The test system of test [11] is Aspergillus flavus. Briefly: Antifungal activity against Aspergillus flavus was determined by twofold Micro-broth dilution assay. The class given is functional, organism-based. The settings on record: Aspergillus flavus; read-out: IC50. An outline of the steps: as §2
Test [12] concerns Nannizzia gypsea. Briefly: Antifungal activity against Microsporum gypseum was determined by twofold Micro-broth dilution assay. The class given is functional, organism-based. The settings on record: Nannizzia gypsea; read-out: IC50. The essentials: as §2
In test [13] the test system is Shigella flexneri. Briefly: Antibacterial activity against gram negative bacteria Shigella flexenerii was determined by twofold Micro-broth dilution assay. The test is classed as functional, organism-based. An outline of the steps: as §1
Test [14] relates to Salmonella typhi. Briefly: Antibacterial activity against gram negative bacteria Salmonella typhi was determined by twofold Micro-broth dilution assay. The test is classed as functional, organism-based, Salmonella enterica subsp. enterica serovar Typhi. The settings on record: Salmonella enterica.
In test [15] the test system is Aspergillus niger. Briefly: Antifungal activity against Aspergillus niger was determined by twofold Micro-broth dilution assay. The test is classed as functional, organism-based. To be noted: Aspergillus niger; read-out: IC50. The essentials: as §2
The subject of test [16] is Histoplasma capsulatum. Briefly: Antifungal activity against Histoplasma capsulatum was determined by twofold Micro-broth dilution assay. The test is classed as functional, organism-based. The essentials:
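Fungal broth microdilution. Cells were diluted to 10^6 cfu/mL in phosphate-buffered saline and seeded at a final 10^3 cells per well. Two-fold serial compound dilutions were added. Plates carried inoculum-only and solvent controls, the solvent matched to the highest concentration. After incubation at 28 °C, OD was read at 600 nm. IC50 is the concentration where growth is 50% of control.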

Test [17] concerns Candida albicans. Briefly: Antifungal activity against Candida albicans was determined by twofold Micro-broth dilution assay. The class given is functional, organism-based. The settings on record: Candida albicans; read-out: IC50. The essentials:
as §2

The test system of test [18] is Sporothrix schenckii. Briefly: Antifungal activity against Sporothrix schenck ii was determined by twofold Micro-broth dilution assay; No data. The test is classed as functional, organism-based. The essentials:
as §2

In test [19] the test system is Nannizzia gypsea. Briefly: Antifungal activity against Microsporum gypseum was determined by twofold Micro-broth dilution assay; No data. The class given is functional, organism-based. An outline of the steps: as §2

Each structure is given as a SMILES string. ≈ marks a conversion by molar mass, not a printed value.

Consider `C[C@H](CCC(=O)N[C@H](CO)[C@H](O)c1ccc([N+](=O)[O-])cc1)[C@H]1CC[C@H]2[C@@H]3CC[C@@H]4C[C@H](O)CC[C@]4(C)[C@H]3C[C@H](O)[C@]12C`, for which the IC50 in test [1] was 7.5 µg/mL (≈ 12.8 µM); in test [2], over 250 µg/mL; in [3] it was over 250 µg/mL; in test [4] it was over 250 µg/mL; in test [5] it was over 250 µg/mL; in [6] it was 7.5 µg/mL (≈ 12.8 µM). Further, the IC50 was 4 µg/mL (≈ 6.82 µM) in [7]; over 250 µg/mL in test [8]; 15 µg/mL (≈ 25.6 µM) in test [9]; over 250 µg/mL in test [10]; over 250 µg/mL in test [11]; over 250 µg/mL in test [12]. Further, the IC50 in test [13], in [14], in test [15], in test [16] and in test [17] was over 250 µg/mL each time.
`C[C@@H]1[C@H](O)[C@@H](C)/C=C/C=C/C=C/C=C/C=C/C=C/C=C/[C@H](O[C@@H]2O[C@H](C)[C@@H](O)[C@H](N)[C@@H]2O)C[C@@H]2O[C@](O)(C[C@@H](O)C[C@@H](O)[C@H](O)CC[C@@H](O)C[C@@H](O)CC(=O)O[C@H]1C)C[C@H](O)[C@H]2C(=O)O` [AMPHOTERICIN B]: the IC50 is 2.5 µg/mL (≈ 2.71 µM) in [3]; 5 µg/mL (≈ 5.41 µM) in [18]; 5 µg/mL (≈ 5.41 µM) in [11]; 2.5 µg/mL (≈ 2.71 µM) in test [15]; 0.0625 µg/mL (≈ 0.0676 µM) in [17]; 2.5 µg/mL (≈ 2.71 µM) in test [19].

By IC50 is commonly meant the concentration needed to halve the response being measured.
